The values that follow come from ChEMBL document CHEMBL1129943, “5-aminocoumarans: dual inhibitors of lipid peroxidation and dopamine release with protective effects against central nervous system trauma and ischemia” (J Med Chem, 1997).

SMILES strings stand for the structures.

In general, inhibition refers to the percentage by which the read-out fell short of the control. The IC50 is the concentration at which inhibition is half-maximal.

Holding throughout (format): functional
Assay [1] concerns Mus musculus. In words: Locomotor activity was measured in mice after 1 hour administration of methamphetamine. Details: unit not given here.
For assay [2], the species on record is Mus musculus. Kind of assay: Percentage increase of locomotor activity in mice.
For assay [3], the species on record is Rattus norvegicus. Kind of assay: Inhibition of lipid peroxidation by rat liver microsomes. Details: concentration or dose not given beside the values. Particulars: dose or concentration not given here. Summed up: (§1)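 Rat liver microsomes (S-9), 0.3 mg protein in 40 mM Tris-malate pH 7.4. Peroxidation started with a 1:1 mix of FeCl2 (0.25 mM) and NADPH (3 mM), then 1 h at 37 °C. Compound in DMSO added before incubation, tested up to 1 μM final. Thiobarbituric acid method read-out. Activity relative to DMSO vehicle; IC50 from four concentrations by nonlinear regression, otherwise % inhibition at 1 μM.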
Background: Microsomes from liver hold many membrane-bound enzymes, among them those of drug oxidation.

Assay [4] is filed under the species Mus musculus. Kind of assay: Peroral dose required to reduce by 50% the score of excitatory behavior induced by intrathecal injection of ferrous chloride in mice. To be noted: central, read-out: ID50 (the source's name). In a few lines: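 Male Slc:ICR mice, 5 weeks old, 10 per dose. Compound given orally 30 min before intrathecal 5 μL of 50 mM FeCl2 in saline (between L6 and S1). Vehicle was water, or 0.5% gum arabic suspension. Behaviour scored 0–5 (biting to death) from 15 min to 1 h. ID50 from three or four doses, relative to vehicle score.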

Assay [5] is filed under the species Rattus norvegicus. In words: Concentration required to reduce by 50% the amount of lipid peroxide formed in rat liver microsomes. In a few lines:
as §1

`CNc1c(C)c(C)c2c(c1C)CC(C)(C)O2` had a Locomotor activity in the assay on Mus musculus [1] of 1229. This compound also had an Increase in the assay listed under Mus musculus [2] of 84.7%. The compound further registered an inhibition in the assay filed under Rattus norvegicus [3] of 18%. In addition, the ED50 in the assay filed under Mus musculus [4] is 16.6 mg/kg.

Turning to `Cc1c(C)c2c(c(C)c1N)CC(C)(Cn1ccnc1)O2` (centres undefined), in the assay on Mus musculus [1], the Locomotor activity is reported as 3950. Also, the Increase in the assay filed under Mus musculus [2] turned out to be 155.1%. Further, in the assay listed under Rattus norvegicus [3], the inhibition came out at 6%. Also, the ED50 in the assay filed under Mus musculus [4] came out at 25 mg/kg.

Turning to `Cc1c(C)c2c(c(C)c1N)C(c1cccnc1)C(C)(C)O2` (centres undefined), the Locomotor activity with Mus musculus [1] was found to be 1488. The compound also returned an Increase in the assay listed under Mus musculus [2] of 52.1%. Further, in the assay filed under Rattus norvegicus [3], the inhibition is 22%. Besides, the ED50 in the assay filed under Mus musculus [4] was 32.1 mg/kg.

In the assay with Mus musculus [1], `Cc1c(C)c2c(c(C)c1N)CC(C)(CCN1CCCCC1)O2` (centres undefined) registered a Locomotor activity below 3549. Also, the Increase in the assay filed under Mus musculus [2] is given as 206.5%. Also, the inhibition in the assay filed under Rattus norvegicus [3] was 8%. The ED50 in the assay filed under Mus musculus [4] was 18.4 mg/kg.

`Cc1c(C)c2c(c(C)c1N)CC(C)(CN1CCN(C)CC1)O2` (centres undefined): the Locomotor activity in the assay on Mus musculus [1] was 3154. This compound showed an Increase in the assay filed under Mus musculus [2] of 181.1%. For the same compound, in the assay listed under Rattus norvegicus [3], the inhibition was found to be 10%. In addition, the ED50 in the assay filed under Mus musculus [4] was found to be 25.3 mg/kg.

Compound `Cc1c(C)c2c(c(C)c1N)CC(C)(CSc1nccn1C)O2` (centres undefined) displayed a Locomotor activity with Mus musculus [1] of 2228. Further, the Increase in the assay listed under Mus musculus [2] is given as 104.2%. The same compound gave an inhibition in the assay listed under Rattus norvegicus [3] of 11%. In addition, the ED50 in the assay filed under Mus musculus [4] worked out at 37.1 mg/kg.

For `Cc1c(C)c2c(c(C)c1N)CC(C)(CN1CCN(c3ccccc3)CC1)O2` (centres undefined), the Locomotor activity with Mus musculus [1] came out at 1484. Moreover, in the assay listed under Mus musculus [2], the Increase is 47.3%. In the assay filed under Rattus norvegicus [5], this compound had an IC50 of 70 nM. The ED50 in the assay filed under Mus musculus [4] was found to be 13.1 mg/kg.

In turn, `Cc1c(C)c2c(c(C)c1N)CC(C)(CNc1ccccc1)O2` (centres undefined) showed a Locomotor activity with Mus musculus [1] of 1812. For the same compound, in the assay filed under Mus musculus [2], the Increase is recorded as 70.4%. This compound displayed a concentration for half-maximal inhibition (IC50) in the assay listed under Rattus norvegicus [5] of 260 nM. Further, the ED50 in the assay listed under Mus musculus [4] was found to be 15.7 mg/kg.

In the case of `Cc1c(C)c2c(c(C)c1N)CC(C)(CCN(C)C)O2` (centres undefined), the Locomotor activity in the assay on Mus musculus [1] stood at 2129. In the assay listed under Mus musculus [2], this compound gave an Increase of 115.2%. This compound also showed an inhibition in the assay listed under Rattus norvegicus [3] of 4%. For the same compound, the ED50 in the assay listed under Mus musculus [4] worked out at 19 mg/kg.

`Cc1c(C)c2c(c(C)c1N)CC(C)(CSc1ccccc1)O2` (centres undefined): in the assay on Mus musculus [1], the Locomotor activity is listed as below 1098. In the assay filed under Mus musculus [2], this compound gave an Increase of 24.7%. In addition, the IC50 in the assay listed under Rattus norvegicus [5] is 270 nM. Moreover, the ED50 in the assay filed under Mus musculus [4] was 24.7 mg/kg.

`Cc1c(C)c2c(c(C)c1N)CC(C)(CN1CCC(c3ccccc3)CC1)O2` (centres undefined) registered a Locomotor activity in the assay with Mus musculus [1] below 482. Moreover, the Increase in the assay filed under Mus musculus [2] is 1.8%. In the assay listed under Rattus norvegicus [5], this compound displayed an IC50 of 70 nM. Besides, the ED50 in the assay listed under Mus musculus [4] was 10.4 mg/kg.

`Cc1c(C)c2c(c(C)c1N)CC(C)(CN1CCCCC1)O2` (centres undefined) showed a Locomotor activity in the assay on Mus musculus [1] of 2960. The Increase in the assay filed under Mus musculus [2] is recorded as 93.7%. In the assay filed under Rattus norvegicus [3], this compound showed an inhibition of 18%. In addition, in the assay filed under Mus musculus [4], the ED50 came to 11.7 mg/kg.

In the assay on Mus musculus [1], `Cc1c(C)c2c(c(C)c1N)CC(C)(CCc1ccc(F)cc1)O2` (centres undefined) came in with a Locomotor activity of 1185. The Increase in the assay filed under Mus musculus [2] came to 80.1%. This compound displayed an IC50 in the assay filed under Rattus norvegicus [5] of 80 nM. For the same compound, the ED50 in the assay filed under Mus musculus [4] turned out to be 11.5 mg/kg.

As for `Cc1c(C)c2c(c(C)c1N)C(c1ccccc1)C(C)(C)O2` (centres undefined), in the assay on Mus musculus [1], the Locomotor activity was found to be 1845. In addition, the Increase in the assay listed under Mus musculus [2] worked out at 77.3%. Besides, the IC50 in the assay listed under Rattus norvegicus [5] was found to be 290 nM. Moreover, the ED50 in the assay filed under Mus musculus [4] came out at 24.8 mg/kg.

Compound `Cc1c(C)c2c(c(C)c1N)CC(C)(CSc1ccncc1)O2` (centres undefined) yielded a Locomotor activity with Mus musculus [1] below 892. In the assay listed under Mus musculus [2], this compound returned an Increase of 10.2%. The same compound gave a 50% inhibitory concentration (IC50) in the assay filed under Rattus norvegicus [5] of 630 nM. In the assay filed under Mus musculus [4], the ED50 is 19.9 mg/kg.

`Cc1c(C)c2c(c(C)c1N)CC(C)(CSc1nc3ccccc3s1)O2` (centres undefined) displayed a Locomotor activity in the assay on Mus musculus [1] of 1391. In the assay filed under Mus musculus [2], this compound came in with an Increase of 45.3%. Also, in the assay listed under Rattus norvegicus [5], 70 nM corresponded to half-maximal inhibition (IC50). In addition, the ED50 in the assay listed under Mus musculus [4] is 33.7 mg/kg.
